Activity calls are given as the source filed them. No cut-off for these calls is given here.
How the values were obtained:
P2Y purinoceptor 2 [1] = target: T1, P2Y purinoceptor 2 (Homo sapiens, UniProt P41231); assay: Agonist activity by measuring inositol phosphate accumulation in 1321N1 human astrocytoma cells stably expressing human P2Y purinoceptor 2r; No effect as either agonist or antagonist at 10 uM; type: functional
Outline: (§1)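 Inositol phosphate accumulation measured in 1321N1 human astrocytoma cells stably expressing human P2Y1, P2Y2, P2Y4 or P2Y11 receptor. Full concentration–effect curves, repeated in at least three separate experiments run in duplicate or triplicate. EC50 from four-parameter logistic fit. Relative efficacy (%) taken against a maximal effective concentration of UTP or UDP in the same experiment.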

[2] = target: T2, P2Y purinoceptor 11 (Homo sapiens) (UniProt Q96G91); assay: Agonist activity by measuring inositol phosphate accumulation in 1321N1 human astrocytoma cells stably expressing human P2Y purinoceptor 11; No effect as either agonist or antagonist at 10 uM; type: functional; outline: as §1
T2 sequence (whole entry): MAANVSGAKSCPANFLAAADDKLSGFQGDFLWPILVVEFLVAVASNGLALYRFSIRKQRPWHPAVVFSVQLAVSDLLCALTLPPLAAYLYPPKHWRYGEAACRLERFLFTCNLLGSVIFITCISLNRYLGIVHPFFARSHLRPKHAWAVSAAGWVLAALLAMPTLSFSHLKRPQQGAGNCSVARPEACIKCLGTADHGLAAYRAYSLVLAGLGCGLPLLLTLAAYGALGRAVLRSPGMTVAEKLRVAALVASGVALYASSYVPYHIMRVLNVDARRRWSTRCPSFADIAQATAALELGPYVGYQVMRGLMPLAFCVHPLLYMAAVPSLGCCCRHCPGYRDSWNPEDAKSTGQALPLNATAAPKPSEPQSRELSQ

[3] = target: P2Y purinoceptor 4 (Homo sapiens) (UniProt P51582); assay: Agonist activity by measuring inositol phosphate accumulation in 1321N1 human astrocytoma cells stably expressing human P2Y purinoceptor 4; No effect as either agonist or antagonist at 10 uM; type: functional; outline: as §1
P2Y purinoceptor 4 (Homo sapiens), sequence (P51582 whole entry): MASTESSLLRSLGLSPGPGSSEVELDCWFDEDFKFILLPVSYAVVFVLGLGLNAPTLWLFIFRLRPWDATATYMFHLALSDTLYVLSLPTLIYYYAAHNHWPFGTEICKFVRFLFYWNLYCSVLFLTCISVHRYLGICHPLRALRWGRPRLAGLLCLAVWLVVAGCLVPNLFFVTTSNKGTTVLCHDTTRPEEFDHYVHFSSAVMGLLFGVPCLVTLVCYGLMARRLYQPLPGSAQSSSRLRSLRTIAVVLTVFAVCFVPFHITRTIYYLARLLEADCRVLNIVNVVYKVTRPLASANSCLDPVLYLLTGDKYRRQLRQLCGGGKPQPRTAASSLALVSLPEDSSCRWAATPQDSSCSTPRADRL

P2Y purinoceptor 1 [4] = target: P2Y purinoceptor 1 (Meleagris gallopavo, UniProt P49652); assay: Activation of Purinoceptor P2Y1-mediated phospholipase C in turkey erythrocyte membranes; type: cell membranes
P2Y purinoceptor 1 (Meleagris gallopavo, UniProt P49652), sequence (P49652 whole entry): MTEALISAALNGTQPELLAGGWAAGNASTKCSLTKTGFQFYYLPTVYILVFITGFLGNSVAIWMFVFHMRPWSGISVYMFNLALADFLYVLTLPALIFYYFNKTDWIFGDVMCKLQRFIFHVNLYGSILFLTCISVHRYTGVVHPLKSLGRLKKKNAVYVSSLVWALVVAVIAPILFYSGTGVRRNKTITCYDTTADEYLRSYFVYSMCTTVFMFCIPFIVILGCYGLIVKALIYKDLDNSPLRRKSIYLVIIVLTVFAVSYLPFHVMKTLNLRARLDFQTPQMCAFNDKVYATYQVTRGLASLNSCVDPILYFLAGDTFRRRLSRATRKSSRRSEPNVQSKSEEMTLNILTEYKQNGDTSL
Outline: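 Turkey erythrocytes labelled 18–24 h at 37 °C with 2-[3H]myo-inositol in inositol-free DMEM. Total [3H]inositol phosphates separated by anion exchange. EC50 from four-parameter logistic fit, at least three experiments.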

P2Y purinoceptor 2 [5] = target: T1, P2Y purinoceptor 2; assay: (§2) Agonist activity by measuring inositol phosphate accumulation in 1321N1 human astrocytoma cells stably expressing human P2Y purinoceptor 2; type: functional; outline: as §1
[6] = target: P2Y purinoceptor 4 (Homo sapiens) (UniProt P51582); assay: Agonist activity by measuring inositol phosphate accumulation in 1321N1 human astrocytoma cells stably expressing human P2Y purinoceptor 4; type: functional; outline: as §1
[7] = target: T3, Ectonucleoside triphosphate diphosphohydrolase 2 (Rattus norvegicus) (UniProt O35795); assay: Hydrolysis rate as substrate of rat Ectonucleoside triphosphate diphosphohydrolase 2 (NTPDase 2) (Ecto-apyrase); design: scale not given: the % may be the effect or the level left
T3 sequence (whole entry): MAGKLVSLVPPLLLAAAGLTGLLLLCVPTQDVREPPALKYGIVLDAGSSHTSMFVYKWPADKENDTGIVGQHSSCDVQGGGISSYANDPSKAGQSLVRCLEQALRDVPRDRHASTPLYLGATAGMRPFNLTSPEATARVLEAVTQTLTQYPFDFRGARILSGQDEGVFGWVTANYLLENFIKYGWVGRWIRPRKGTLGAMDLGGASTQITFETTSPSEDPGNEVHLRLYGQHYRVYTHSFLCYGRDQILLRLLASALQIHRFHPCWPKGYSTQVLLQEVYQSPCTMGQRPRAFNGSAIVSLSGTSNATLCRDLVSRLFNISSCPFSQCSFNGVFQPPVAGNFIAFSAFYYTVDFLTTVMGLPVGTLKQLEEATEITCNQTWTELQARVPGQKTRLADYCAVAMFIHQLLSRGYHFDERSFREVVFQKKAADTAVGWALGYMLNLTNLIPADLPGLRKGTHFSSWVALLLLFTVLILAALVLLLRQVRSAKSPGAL
Outline: (§3)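 Intact CHO cells stably expressing rat NTPDase1 or NTPDase2, seeded 24 h before assay. Incubated at 37 °C in Hepes-buffered saline, pH 7.4, with nucleotide substrate. Supernatant aliquots taken over time and analysed by HPLC at 260 nm. Rate expressed relative to ATP (100%). Nontransfected CHO cells served as control. Two experiments, each in duplicate.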

[8] = target: T2, P2Y purinoceptor 11 (Homo sapiens); assay: Agonist activity by measuring inositol phosphate accumulation in 1321N1 human astrocytoma cells stably expressing human P2Y purinoceptor 11; type: functional; outline: as §1
[9] = target: T4, Ectonucleoside triphosphate diphosphohydrolase 1 (Rattus norvegicus) (UniProt P97687); assay: Hydrolysis rate as substrate of rat Ectonucleoside triphosphate diphosphohydrolase 1 (NTPDase 1) (Ecto-apyrase); design: scale not given: the % may be the effect or the level left; outline: as §3
T4 sequence (whole entry): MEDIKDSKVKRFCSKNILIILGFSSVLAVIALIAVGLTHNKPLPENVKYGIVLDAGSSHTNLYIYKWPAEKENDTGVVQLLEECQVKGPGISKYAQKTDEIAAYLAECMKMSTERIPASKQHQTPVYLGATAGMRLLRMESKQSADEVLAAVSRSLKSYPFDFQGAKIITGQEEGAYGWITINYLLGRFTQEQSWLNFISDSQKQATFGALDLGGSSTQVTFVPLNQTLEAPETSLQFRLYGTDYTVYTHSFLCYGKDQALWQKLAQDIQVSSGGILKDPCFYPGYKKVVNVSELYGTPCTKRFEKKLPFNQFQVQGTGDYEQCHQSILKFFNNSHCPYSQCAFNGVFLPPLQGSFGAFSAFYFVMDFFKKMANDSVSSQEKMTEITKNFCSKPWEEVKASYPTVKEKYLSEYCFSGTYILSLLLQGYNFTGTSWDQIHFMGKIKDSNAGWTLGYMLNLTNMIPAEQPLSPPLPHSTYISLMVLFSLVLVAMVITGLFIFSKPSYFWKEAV

P2Y purinoceptor 1 [10] = target: T5, P2Y purinoceptor 1 (Homo sapiens, UniProt P47900); assay: Accumulation of inositol phosphate in 1321N1 astrocytoma cells expressing human P2Y1 purinoceptor; type: cell-based; outline: as §1
T5 sequence (P47900 whole entry): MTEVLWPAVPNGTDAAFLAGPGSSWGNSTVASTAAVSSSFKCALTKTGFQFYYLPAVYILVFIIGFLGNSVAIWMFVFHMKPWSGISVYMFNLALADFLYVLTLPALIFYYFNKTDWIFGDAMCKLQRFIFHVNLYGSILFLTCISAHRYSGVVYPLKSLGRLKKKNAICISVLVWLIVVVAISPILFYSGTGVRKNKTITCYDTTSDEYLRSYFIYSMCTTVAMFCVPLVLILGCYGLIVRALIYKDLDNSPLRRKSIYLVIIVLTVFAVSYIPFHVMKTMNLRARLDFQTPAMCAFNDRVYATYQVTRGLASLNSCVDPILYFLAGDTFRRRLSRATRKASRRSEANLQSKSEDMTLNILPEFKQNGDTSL

[11] = target: P2Y purinoceptor 1 (Meleagris gallopavo) (UniProt P49652); assay: Agonist activity by measuring Purinoceptor P2Y1-promoted phospholipase C activity in turkey erythrocyte membranes; type: functional, cell membranes
P2Y purinoceptor 1 (Meleagris gallopavo), sequence (P49652 whole entry): as the sequence (P49652 whole entry) above
Outline: (§4)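 Turkey erythrocytes labelled 18–24 h at 37 °C with 2-[3H]myo-inositol in inositol-free DMEM. Ghosts (about 175 μg protein) incubated 5 min at 30 °C in pH 7.0 Hepes/KCl buffer with EGTA, CaCl2 and MgSO4, plus 1 μM GTPγS and the agonist. Total [3H]inositol phosphates separated by anion exchange. EC50 from four-parameter logistic fit, at least three experiments.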

P2Y purinoceptor 1 [12] = target: T5, P2Y purinoceptor 1; assay: Agonist activity by measuring inositol phosphate accumulation in 1321N1 human astrocytoma cells stably expressing human P2Y purinoceptor 1; No effect as either agonist or antagonist at 10 uM; type: functional; outline: as §1
[13] = target: P2Y purinoceptor 1 (Meleagris gallopavo) (UniProt P49652); assay: Agonist activity by measuring Purinoceptor P2Y1-promoted phospholipase C activity in turkey erythrocyte membranes; No effect as either agonist or antagonist at 10 uM; type: functional, cell membranes; outline: as §4
Rattus norvegicus = species: Rattus norvegicus; assay: Hydrolysis rate of compound as substrate of purified recombinant rat Ecto-5'-nucleotidase; type: functional; design: scale not given: the % may be the effect or the level left
Outline: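 Purified baculovirus-expressed rat ecto-5′-nucleotidase (0.5 μg) incubated 10 min at 37 °C with 100 μM (final) substrate in Tris-buffered saline containing 0.4 mM MgCl2, pH 7.4. Reaction stopped with 5% TCA. Released inorganic phosphate measured by the Lanzetta method. Activity expressed relative to AMP (100%). Two experiments, each in duplicate.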

P2Y purinoceptor 2 [14] = target: T1, P2Y purinoceptor 2; assay: Agonist activity by measuring inositol phosphate accumulation in 1321N1 human astrocytoma cells stably expressing human P2Y purinoceptor 2; No effect as either agonist or antagonist at 10 uM; type: functional
[15] = target: P2Y purinoceptor 1 (Meleagris gallopavo) (UniProt P49652); assay: Agonist activity by measuring Purinoceptor P2Y1-promoted phospholipase C activity in turkey erythrocyte membranes; NE means no effect.; type: functional, cell membranes; outline: as §4
P2Y purinoceptor 2 [16] = target: T1, P2Y purinoceptor 2; assay: as §2; type: functional; outline: as §1; remark: listed apart in the source
[17] = target: P2Y purinoceptor 4 (Homo sapiens) (UniProt P51582); assay: Agonist activity by measuring the agonist potencies of the corresponding ribose- containing nucleotides, for the receptor subtype human P2Y purinoceptor 4; No effect as either agonist or antagonist at 10 uM; type: functional; outline: as §1

T1 sequence (P41231 whole entry): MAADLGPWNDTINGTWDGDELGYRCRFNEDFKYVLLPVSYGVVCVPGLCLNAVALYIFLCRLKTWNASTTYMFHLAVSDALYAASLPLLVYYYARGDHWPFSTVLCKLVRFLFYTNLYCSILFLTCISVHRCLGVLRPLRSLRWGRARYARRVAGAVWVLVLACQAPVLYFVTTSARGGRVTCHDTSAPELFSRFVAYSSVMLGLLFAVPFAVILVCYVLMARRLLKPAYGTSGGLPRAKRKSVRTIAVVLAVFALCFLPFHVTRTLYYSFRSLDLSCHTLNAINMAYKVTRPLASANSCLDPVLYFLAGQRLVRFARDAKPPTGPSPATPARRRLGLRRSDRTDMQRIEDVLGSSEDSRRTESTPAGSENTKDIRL

CSc1nc(N)c2ncn([C@@H]3O[C@H](COP(=O)(O)OP(=O)(O)O)[C@@H](O)[C@H]3O)c2n1
NE (P2Y purinoceptor 2 [1]): inactive | NE [2]: inactive | NE [3]: inactive

Nc1ncnc2c1ncn2C1C(O)C(O)C2(COP(=O)(O)OP(=O)(O)OP(=O)(O)O)CC12 (stereo unspecified)
EC50 (P2Y purinoceptor 1 [4]): 14 nM | EC50 (P2Y purinoceptor 2 [5]): 91 nM | % of maximal effect [6]: 32% | Activity [7]: 4% | % of maximal effect [8]: 35% | Activity [9]: 52%

CSc1nc(N)c2ncn([C@@H]3O[C@H](COP(=O)(O)OP(=O)(O)OP(=O)(O)O)[C@@H](O)[C@H]3O)c2n1
EC50 (P2Y purinoceptor 1 [10]): 34 nM

CSc1nc(N)c2ncn([C@@H]3O[C@H](COP(=O)(O)O)[C@@H](O)[C@H]3O)c2n1
% of maximal effect [11]: 15% | NE (P2Y purinoceptor 1 [12]): inactive | NE [2]: inactive

CSc1nc(N)c2ncn(C3C(O)C(O)[C@@]4(COP(=O)(O)OP(=O)(O)OP(=O)(O)O)C[C@@H]34)c2n1 (stereo partly specified)
EC50 (P2Y purinoceptor 1 [10]): 23 nM | EC50 (P2Y purinoceptor 1 [4]): 3.7 nM

Nc1nc(Cl)nc2c1ncn2C1C(O)C(O)[C@@]2(COP(=O)(O)OP(=O)(O)OP(=O)(O)O)C[C@@H]12 (stereo partly specified)
EC50 (P2Y purinoceptor 1 [10]): 7 nM | EC50 (P2Y purinoceptor 1 [4]): 3 nM | EC50 (P2Y purinoceptor 2 [5]): 1900 nM

Nc1ncnc2c1ncn2[C@@H]1O[C@H](COP(=O)(O)OP(=O)(O)OP(=O)(O)O)[C@@H](O)[C@H]1O [ADENOSINE TRIPHOSPHATE]
EC50 (P2Y purinoceptor 2 [5]): 85 nM | Activity [7]: 100% | Activity [9]: 100% | NE [3]: inactive

CNC(=O)[C@@]12C[C@@H]1[C@@H](n1cnc3c(NC)nc(Cl)nc31)[C@H](O)[C@@H]2O
NE [13]: inactive

CNc1ncnc2c1ncn2C1C(O)C(O)[C@@]2(COP(=O)(O)OP(=O)(O)OP(=O)(O)O)C[C@@H]12 (stereo partly specified)
EC50 (P2Y purinoceptor 1 [10]): 33 nM | EC50 (P2Y purinoceptor 1 [4]): 92 nM | EC50 (P2Y purinoceptor 2 [5]): 197 nM

Nc1nc(Cl)nc2c1ncn2[C@H]1[C@H](O)[C@H](O)[C@@]2(COP(=O)(O)O)C[C@@H]12
EC50 (P2Y purinoceptor 1 [10]): 1890 nM | EC50 (P2Y purinoceptor 1 [4]): 3900 nM

Nc1ncnc2c1ncn2[C@@]12C[C@@H]1[C@H](COP(=O)(O)O)[C@H](O)[C@@H]2O
Activity (Rattus norvegicus): 0%

Nc1ncnc2c1ncn2[C@@H]1O[C@H](COP(=O)(O)O)[C@@H](O)[C@H]1O
Activity (Rattus norvegicus): 100% | NE [13]: inactive

Nc1ncnc2c1ncn2[C@@H]1O[C@H](COP(=O)(O)OP(=O)(O)CP(=O)(O)O)[C@@H](O)[C@H]1O
NE (P2Y purinoceptor 2 [14]): inactive | NE (P2Y purinoceptor 1 [12]): inactive | NE [13]: inactive

Nc1ncnc2c1ncn2[C@H]1[C@H](O)[C@H](O)[C@@]2(COP(=O)(O)O)C[C@H]12
Activity (Rattus norvegicus): 0.14% | NE [15]: inactive

Nc1nc(Cl)nc2c1ncn2[C@@H]1O[C@H](COP(=O)(O)OP(=O)(O)OP(=O)(O)O)[C@@H](O)[C@H]1O
EC50 (P2Y purinoceptor 1 [10]): 770 nM | EC50 (P2Y purinoceptor 1 [4]): 720 nM | EC50 (P2Y purinoceptor 2 [5]): 2300 nM

Nc1ncnc2c1ncn2C1C(O)C(O)[C@@]2(COP(=O)(O)OP(=O)(O)CP(=O)(O)O)C[C@H]12 (stereo partly specified)
EC50 (P2Y purinoceptor 1 [10]): 158 nM | NE (P2Y purinoceptor 2 [14]): inactive | EC50 (P2Y purinoceptor 1 [4]): 11300 nM | NE [3]: inactive

CNc1nc(Cl)nc2c1ncn2C1C(O)C(O)[C@@]2(COP(=O)(O)OP(=O)(O)OP(=O)(O)O)C[C@@H]12 (stereo partly specified)
EC50 (P2Y purinoceptor 1 [10]): 9 nM | EC50 (P2Y purinoceptor 1 [4]): 6 nM | EC50 (P2Y purinoceptor 2 [5]): 8400 nM

C[S+]([O-])c1nc(N)c2ncn(C3O[C@H](COP(=O)(O)O)[C@@H](O)[C@H]3O)c2n1 (stereo partly specified)
NE (P2Y purinoceptor 1 [12]): inactive | NE [13]: inactive

CSc1nc(N)c2ncn([C@H]3[C@H](O)[C@H](O)[C@@]4(COP(=O)(O)O)C[C@@H]34)c2n1
EC50 (P2Y purinoceptor 1 [10]): 590 nM | EC50 (P2Y purinoceptor 1 [4]): 1190 nM | NE [2]: inactive

CSc1nc(N)c2ncn([C@H]3[C@H](O)[C@H](O)[C@@]4(COP(=O)(O)OP(=O)(O)O)C[C@@H]34)c2n1
EC50 (P2Y purinoceptor 1 [10]): 0.4 nM | EC50 (P2Y purinoceptor 1 [4]): 0.88 nM | % of maximal effect (P2Y purinoceptor 2 [16]): 54% | NE [17]: inactive | NE [2]: inactive

C[S+]([O-])c1nc(N)c2ncn([C@H]3[C@H](O)[C@H](O)[C@@]4(COP(=O)(O)O)C[C@H]34)c2n1 (stereo partly specified)
EC50 (P2Y purinoceptor 1 [4]): 36.6 nM

Nc1nc(Cl)nc2c1ncn2[C@@H]1O[C@H](COP(=O)(O)O)[C@@H](O)[C@H]1O
NE (P2Y purinoceptor 1 [12]): inactive | NE [13]: inactive

Nc1ncnc2c1ncn2C12CC1C(COP(=O)(O)OP(=O)(O)OP(=O)(O)O)C(O)C2O (stereo unspecified)
Activity [7]: 34% | Activity [9]: 57%
